Bioassay records deposited in PubChem by Broad Institute.
AI-2 QS mod: modulates the Vibrio harveyi AI-2 quorum sensing system; 300,000 compounds, 0.4% hits; activity change, % at 7.5 µM; AID 2094; Vibrio harveyi JMH597 AI-2 luminescence/OD600 ratio, 9 h; active compounds read low; strain lacks LuxN and CqsS sensors; 0 = neutral-control median; in the data active = activity change below about -75%, passing the limit was not always enough; inconclusive = no clear call, values can overlap the other calls;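 also: luminescence divided by OD600 gain over 9 h not by final OD600 alone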
HIF act: HIF pathway transcriptional activation; activation, % at 7.5 µM (by protocol); AID 1910; 300,000 compounds, 0.32% hits; U2OS HRE-luciferase reporter, luminescence; normalized: DMSO 0%, desferrioxamine 100%;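 active = mean activation of at least 10% of the iron chelator positive control signal, with at least half of replicates also reaching 10%; inconclusive = mean and replicate majority disagree about reaching 10%; inactive = mean and most replicates under 10%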
T cruzi repl: T. cruzi replication inhibition; T. cruzi beta-gal in NIH3T3, luminescence, 90 h; inhibition, % (test concentration not listed); 300,000 compounds, 1.4% hits;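 active = mean inhibition across valid replicates above about 55%, limit read from the data; inconclusive = mean below that limit but half or more replicates reach it; inactive = mean below it, under half of replicates reach it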;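 also: signal also drops with host cell toxicity which is not excluded here; higher percent means less beta-gal luminescence so fewer parasites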
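System – NIH/3T3 host cells with β-galactosidase reporter T. cruzi · Doses – single 50 nL compound addition per well in DMSO · Reagent – 5000 T. cruzi trypomastigotes/well · Medium – Low-serum DMEM with 2% FBS · Timing – ≥90 h infection period, 3 h prior cell attachment · Evaluation – parasite load inhibition, % · Technique – GalScreen luminescence, 60 min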
ARNT TACC3 PPI: ARNT/TACC3 interaction disruption | 390,000 compounds, 0.66% hits | inhibition, % at 9.99 µM | AlphaScreen His-ARNT PAS-B/GST-TACC3 binding, luminescence; TACC3 fragment carries E629A point mutation;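 active = mean inhibition of replicates at least 50% and at least half of replicates each reaching 50%; inconclusive = half or more replicates reach 50% but mean below 50%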
Hits are given with their value; - = inactive; ? = inconclusive; . = not tested or not shown; + = active, no number. The list is not random: actives were taken first. Their share in the collection is about 2%.

SMILES | AI-2 QS mod | HIF act | T cruzi repl | ARNT TACC3 PPI
Cc1ccsc1C(=O)C1CCCN(Cc2c(C)nn(C(C)C)c2C)C1 (stereo unspecified) | - | - | 62 | .
FC(F)(F)c1ccc(CNCCc2ccc3c(c2)OCO3)cc1 | - | - | 55 | -
O=[N+]([O-])c1ccc(NC2CCCC2)c2ccncc12 | - | - | - | -
COC(=O)[C@H]1[C@H](CO)[C@H]2Cn3c(ccc(C4=CCCCC4)c3=O)[C@@H]1N2C(=O)Cc1ccccn1 | . | . | . | -
O=[N+]([O-])c1ccc(NC2CCN(Cc3ccccc3)CC2)c2ccncc12 | - | - | 60 | .
O=C(Nc1nc(-c2ccccc2)c(-c2ccccc2)s1)c1ccc(S(=O)(=O)N(CCCl)CCCl)cc1 | - | - | 56 | -
Nc1nonc1C(=O)N/N=C/c1ccc([N+](=O)[O-])o1 | -84 | - | - | .
Cc1c(C(=O)c2cccc3ccccc23)c2cccc3c2n1[C@H](CN1CCOCC1)CO3 | - | - | 72 | -
CC(=O)OC(C)(C)/C=C/C(=O)[C@](C)(O)[C@H]1[C@H](O)C[C@@]2(C)[C@@H]3CC=C4[C@H](C[C@H](O)C(=O)C4(C)C)[C@]3(C)C(=O)C[C@]12C | . | . | . | -
CCOCCCn1c(N)c(C(=O)Nc2sc3c(c2C(=O)OC)CCCC3)c2nc3ccccc3nc21 | - | . | - | -
N#Cc1cccc(-c2ccc([C@@H]3[C@@H](CO)N4CCCCN(C(=O)Cc5ccncc5)C[C@H]34)cc2)c1 | . | . | . | -
O=S(=O)(c1ccc(Cl)cc1)N1CCCCC1c1cccnc1 (stereo unspecified) | - | - | 71 | -
Clc1ccc(CNCCc2ccc3c(c2)OCO3)cc1 | - | - | - | -
CCCCn1c(N)c(C(=O)NCc2cccs2)c2nc3ccccc3nc21 | - | - | 55 | -
COc1ccc(C#Cc2ccc([C@H]3[C@H](CO)N4CCCCN(C(=O)Cc5cccnc5)C[C@@H]34)cc2)cc1 | . | . | . | -
O=C(Cc1cccnc1)N1CCCCN2[C@H](C1)[C@H](c1ccc(C#CC3CCCC3)cc1)[C@@H]2CO | . | . | . | -
Cc1cccc(CSc2nc3c(cc2C#N)CN(C)CC3)c1 | - | - | 59 | -
O=C(c1c[nH]cc1-c1ccccc1)c1cccc2ccccc12 | - | - | 58 | -
CSc1ncc(CN2CCCC(C(=O)c3sccc3C)C2)cn1 (stereo unspecified) | - | - | - | -
COCC(=O)N1[C@@H]2c3ccc(C4=CCCC4)c(=O)n3C[C@H]1[C@H](CO)[C@H]2C(=O)OC | . | . | . | -
CC(C)(C)C(O)C(Oc1ccc(Cl)cc1)n1cncn1 (stereo unspecified) | - | - | 60 | -
CC[n+]1c(/C=C/N(C)c2ccccc2)sc2ccc(Cl)cc21 | - | . | 65 | -
CCC(C)n1c(O)c(C=NC(C)c2ccccc2)c(=O)[nH]c1=S (stereo unspecified) | - | - | - | -
CC(=O)OC(C)(C)/C=C/C(=O)C(C)(O)C1[C@H](O)C[C@@]2(C)C3CC=C4C(CC[C@@H](O)C4(C)C)[C@]3(CO)C(=O)C[C@]12C (stereo partly specified) | - | - | 56 | -
O=[N+]([O-])c1ccccc1-c1cc(-c2ccccc2)cc(-c2ccccc2)[n+]1Cc1ccccc1Cl | - | - | 56 | .
SMILES | AI-2 QS mod | HIF act | T cruzi repl | ARNT TACC3 PPI
Nc1ncnc2c1ccn2[C@@H]1O[C@H](CO)[C@@H](O)[C@H]1O | - | - | 86 | -
CCCCCn1c(N)c(C(=O)NCc2cccs2)c2nc3ccccc3nc21 | - | - | - | .
CCCCCCC(=O)N/N=C/c1c(O)n(C2CC2)c(=S)[nH]c1=O | - | - | - | 30
N/C(=N\[N+](=O)[O-])N/N=C/c1ccc(O)cc1 | - | - | - | -
O=C(Cc1cccnc1)N1CCCCN2[C@@H](CO)[C@@H](c3ccc(C#CC4CCCC4)cc3)[C@@H]2C1 | . | . | . | -
C=CCn1c(O)c(/C=N/NC(=O)CCCC)c(=O)[nH]c1=S | . | - | - | 69
CN(C)c1ccc(/C=C/C=C/c2sc3ccccc3[n+]2C)cc1 | - | - | 71 | -
CCCCCCC(=O)N/N=C/c1c(O)n(C(C)CC)c(=S)[nH]c1=O (stereo unspecified) | - | . | . | 50
Cc1ccsc1C(=O)C1CCCN(Cc2cccc(-n3cccn3)c2)C1 (stereo unspecified) | - | - | - | -
CCCCCCC(=O)N/N=C/c1c(O)n(CCc2ccccc2)c(=O)[nH]c1=O | - | . | . | -
O=C(Cc1ccccn1)N1CCCCN2[C@H](CO)[C@H](c3ccc(Br)cc3)[C@H]2C1 | . | . | . | -
COc1cc(/C=C2/C(=O)NC(=O)N(c3ccccc3)C2=O)ccc1O | - | - | - | +
Cc1ccsc1C(=O)C1CCCN(Cc2cc3ccccc3o2)C1 (stereo unspecified) | - | - | - | -
CC[n+]1c(/C=C/C=C/c2ccc(N(C)C)cc2)sc2ccccc21 | ? | - | - | 48
COc1ccc(-c2ccc([C@H]3[C@@H](CO)N4CCCCN(C(=O)Cc5ccncc5)C[C@H]34)cc2)cc1 | . | . | . | -
O=C(O)[C@H]1[C@H](CO)[C@H]2Cn3c(ccc(-c4cccc(F)c4)c3=O)[C@@H]1N2CCc1ccccc1 | . | . | . | -
CC(C)[C@H]1C(=O)O[C@H](C(C)C)C(=O)N(C)[C@@H](C(C)C)C(=O)O[C@H](C(C)C)C(=O)N(C)[C@@H](C(C)C)C(=O)O[C@H](C(C)C)C(=O)N1C | - | - | 55 | -
CCOC(=O)c1c(NC(=O)c2c(N)n(CCCOC)c3nc4ccccc4nc23)sc2c1CCCC2 | - | - | 64 | -
Nc1c(C(=O)NCCCc2ccccc2)c2nc3ccccc3nc2n1Cc1cccs1 | - | - | 58 | -
O=S(=O)(c1ccc(F)cc1)N1CCCCC1c1cccnc1 (stereo unspecified) | - | . | - | -
Cc1ccsc1C(=O)C1CCCN(Cc2ccc(-n3cccn3)cc2)C1 (stereo unspecified) | - | - | 61 | -
COC(=O)[C@H]1[C@H](CO)[C@H]2Cn3c(ccc(-c4ccccc4F)c3=O)[C@@H]1N2CC1CCCC1 | . | . | . | -
Cc1ccc(CN2CCCC(C(=O)c3sccc3C)C2)o1 (stereo unspecified) | - | - | 66 | -
O=C(Cc1ccncc1)N1CCCCN2[C@H](CO)[C@H](c3ccc(C#CC4(O)CCCC4)cc3)[C@@H]2C1 | . | . | . | -
O=C(O)[C@@H]1[C@@H](CO)[C@@H]2Cn3c(ccc(-c4ccncc4)c3=O)[C@H]1N2S(=O)(=O)c1ccccc1F | . | . | . | -
C[C@H]1CN([C@@H](C)CO)C(=O)CCCn2nncc2CO[C@@H]1CN(C)C(=O)Oc1ccc2ccccc2c1 | . | . | . | -
C=CCn1c(O)c(N=Nc2c(C)n(C)n(-c3ccccc3)c2=O)c(=O)[nH]c1=S | - | - | - | 63
CN(C)c1ccc(/C=C/c2cc[n+](C)c3ccccc23)cc1 | . | . | . | -
Cc1ccsc1C(=O)C1CCCN(Cc2cnc(N3CCCC3)s2)C1 (stereo unspecified) | - | - | 63 | -
CN1CCc2nc(SCc3ccccc3Br)c(C#N)cc2C1 | - | - | - | -
